Experiment [1] has as its system MCF7. The experiment is described as follows: Cytotoxicity against human MCF7 cells after 72 hrs. The conditions noted are these: MCF7, 72 h. Type of experiment: functional, cell-based.
For another experiment, the system named is MDA-MB-231. The experiment is described as follows: Cytotoxicity against human MDA-MB-231 cells after 72 hrs. In kind it is functional, cell-based. The conditions noted are these: MDA-MB-231, 72 h. In outline:
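MDA-MB-231 cells (100 μL at 5000 cells/mL) grown 72 h at 37 °C, 5% CO2, then given graded concentrations (six replicates) for a further 72 h. Glutardialdehyde fixation, 0.02 M crystal violet staining, 70% ethanol elution, absorbance at 590 nm. A day-0 biomass plate was subtracted and the control taken as 100%. IC50 is 50% proliferation inhibition, mean of at least two independent runs.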

The test system of experiment [2] is MCF7. The experiment is described as follows: Cytotoxicity against human MCF7 cells after 96 hrs. The settings on record: MCF7, 96 h.

These results are taken from ChEMBL document CHEMBL1139179, “5-Alkynyl-2'-deoxyuridines: chromatography-free synthesis and cytotoxicity evaluation against human breast cancer cells” (Bioorg Med Chem, 2007).

Some results are limits rather than exact numbers.

Usually IC50 stands for the midpoint of a concentration-inhibition curve. Higher therefore signals weaker potency. In the case of `Cc1ccc(C#Cc2cn([C@H]3C[C@H](O)[C@@H](CO)O3)c(=O)[nH]c2=O)cc1`, the IC50 in the experiment on MCF7 [1] is 0.9 µM; in the experiment on MDA-MB-231, over 50 µM.
For the compound `O=c1[nH]c(=O)n([C@H]2C[C@H](O)[C@@H](CO)O2)cc1C#CC1(O)CCCCC1`, the IC50 with MCF7 [2] and in the experiment with MDA-MB-231 was over 50 µM in each case.
As to `O=c1[nH]cc(F)c(=O)[nH]1` [FLUOROURACIL], the results for the IC50 in the experiment with MCF7 [1] and with MDA-MB-231 were 4.8 µM and 9.6 µM, respectively.
As for `C#Cc1cn([C@H]2C[C@H](O)[C@@H](CO)O2)c(=O)[nH]c1=O`, the IC50 with MCF7 [2] was 0.4 µM; in the experiment on MDA-MB-231 it was 4.4 µM.
On to `CCCCCc1ccc(C#Cc2cn([C@H]3C[C@H](O)[C@@H](CO)O3)c(=O)[nH]c2=O)cc1`, for which the IC50 is 37 µM in the experiment with MCF7 [2] and 29.2 µM in the experiment with MDA-MB-231.
As to `O=c1[nH]c(=O)n([C@H]2C[C@H](O)[C@@H](CO)O2)cc1C#CC1CC1`, the IC50 in the experiment on MCF7 [2] and in the experiment on MDA-MB-231 was over 50 µM each time.
With `CCCC#Cc1cn([C@H]2C[C@H](O)[C@@H](CO)O2)c(=O)[nH]c1=O`, the IC50 in the experiment on MCF7 [2] and in the experiment on MDA-MB-231 was over 50 µM in each case.
With `CC(C)(C)c1ccc(C#Cc2cn([C@H]3C[C@H](O)[C@@H](CO)O3)c(=O)[nH]c2=O)cc1`, the IC50 is 9.5 µM with MCF7 [2] and over 50 µM in the experiment with MDA-MB-231.
For `C[Si](C)(C)C#Cc1cn([C@H]2C[C@H](O)[C@@H](CO)O2)c(=O)[nH]c1=O`, the IC50 in the experiment with MCF7 [2] stood at 1.6 µM; with MDA-MB-231, 4.2 µM.
